Reference: ChEMBL document CHEMBL5058577, “EUbOPEN Chemogenomics Library 2 (Multiplex)” (2022)

Test system: Fibroblast
Test: Multiplex assay against human fibroblast
Format: toxicity, cell-based
In short: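 Tubulin, mitochondrial-mass and membrane-permeability phenotypes are per cents of healthy-nucleus cells. Cells were gated by CellPathfinder machine learning into Hoechst high-intensity objects or normal cells, normal cells into healthy, pyknosed or fragmented nuclei, and pyknosed cells into mitotic or apoptotic. Before that, live cells stained at seeding with Hoechst33342, BioTracker Green Microtubule Cytoskeleton Dye, MitoTracker Red and Annexin V Alexa Fluor 680 were imaged on a CQ1 microscope at 37°C and 5% CO2 after compound addition.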

[1] = 12 h, 1 µM, compound concentration 1 uM, replicate 1
[2] = 12 h, 1 µM, compound concentration 1 uM, replicate 2
[3] = 12 h, 10 µM, compound concentration 10 uM, replicate 1
[4] = 12 h, 10 µM, compound concentration 10 uM, replicate 2
[5] = 24 h, 1 µM, compound concentration 1 uM, replicate 1
[6] = 24 h, 1 µM, compound concentration 1 uM, replicate 2
[7] = 24 h, 10 µM, compound concentration 10 uM, replicate 1
[8] = 24 h, 10 µM, compound concentration 10 uM, replicate 2
[9] = 48 h, 1 µM, compound concentration 1 uM, replicate 1
[10] = 48 h, 1 µM, compound concentration 1 uM, replicate 2
[11] = 48 h, 10 µM, compound concentration 10 uM, replicate 1
[12] = 48 h, 10 µM, compound concentration 10 uM, replicate 2

CCCCCC(O)/C=C/[C@H]1C(=O)CC(O)C1C/C=C\CCCC(=O)O (some centres undefined) was tested, and the “Population Apoptotic (%)” value [1] was 52%, the “Population Fragmented Nuclei (%)” value [1] was 24% and the “Population Healthy Nuclei (%)” value [1] was 65%. The “Population Hoechst High Intensity Objects (%)” value [1] was 1%, the “Population Membrane Permeable-Phenotype (%)” value [1] was 0% and the “Population Mitochondria Different-Phenotype (%)” value [1] was 4%. For the same compound, the “Population Mitotic Cells (%)” value [1] was 47%, the “Population Normal (%)” value [1] was 98% and the “Population Pyknosed Nuclei (%)” value [1] was 10%. The “Population Tubulin-Different-Phenotype (%)” value [1] was 19%, the “Total Cell Count” value [1] was 172 and the “Population Apoptotic (%)” value [2] was 50%. For the same compound, the “Population Fragmented Nuclei (%)” value [2] was 40%, the “Population Healthy Nuclei (%)” value [2] was 41% and the “Population Hoechst High Intensity Objects (%)” value [2] was 2%. For the same compound, the “Population Membrane Permeable-Phenotype (%)” value [2] was 7%, the “Population Mitochondria Different-Phenotype (%)” value [2] was 20% and the “Population Mitotic Cells (%)” value [2] was 50%. For the same compound, the “Population Normal (%)” value [2] was 97%, the “Population Pyknosed Nuclei (%)” value [2] was 18% and the “Population Tubulin-Different-Phenotype (%)” value [2] was 52%. For the same compound, the “Total Cell Count” value [2] was 169, the “Population Apoptotic (%)” value [3] was 42% and the “Population Fragmented Nuclei (%)” value [3] was 16%. The “Population Healthy Nuclei (%)” value [3] was 69%, the “Population Hoechst High Intensity Objects (%)” value [3] was 0% and the “Population Membrane Permeable-Phenotype (%)” value [3] was 0%. For the same compound, the “Population Mitochondria Different-Phenotype (%)” value [3] was 1%, the “Population Mitotic Cells (%)” value [3] was 57% and the “Population Normal (%)” value [3] was 99%. For the same compound, the “Population Pyknosed Nuclei (%)” value [3] was 13%, the “Population Tubulin-Different-Phenotype (%)” value [3] was 16% and the “Total Cell Count” value [3] was 139. For the same compound, the “Population Apoptotic (%)” value [4] was 34%, the “Population Fragmented Nuclei (%)” value [4] was 20% and the “Population Healthy Nuclei (%)” value [4] was 56%. For the same compound, the “Population Hoechst High Intensity Objects (%)” value [4] was 2%, the “Population Membrane Permeable-Phenotype (%)” value [4] was 3% and the “Population Mitochondria Different-Phenotype (%)” value [4] was 7%. The “Population Mitotic Cells (%)” value [4] was 65%, the “Population Normal (%)” value [4] was 97% and the “Population Pyknosed Nuclei (%)” value [4] was 23%. For the same compound, the “Population Tubulin-Different-Phenotype (%)” value [4] was 41%, the “Total Cell Count” value [4] was 101 and the “Population Apoptotic (%)” value [5] was 35%. For the same compound, the “Population Fragmented Nuclei (%)” value [5] was 20%, the “Population Healthy Nuclei (%)” value [5] was 70% and the “Population Hoechst High Intensity Objects (%)” value [5] was 0%. The “Population Membrane Permeable-Phenotype (%)” value [5] was 0%, the “Population Mitochondria Different-Phenotype (%)” value [5] was 2% and the “Population Mitotic Cells (%)” value [5] was 64%. The “Population Normal (%)” value [5] was 99%, the “Population Pyknosed Nuclei (%)” value [5] was 8% and the “Population Tubulin-Different-Phenotype (%)” value [5] was 21%. For the same compound, the “Total Cell Count” value [5] was 169, the “Population Apoptotic (%)” value [6] was 50% and the “Population Fragmented Nuclei (%)” value [6] was 41%. For the same compound, the “Population Healthy Nuclei (%)” value [6] was 50%, the “Population Hoechst High Intensity Objects (%)” value [6] was 1% and the “Population Membrane Permeable-Phenotype (%)” value [6] was 4%. The “Population Mitochondria Different-Phenotype (%)” value [6] was 10%, the “Population Mitotic Cells (%)” value [6] was 50% and the “Population Normal (%)” value [6] was 98%. For the same compound, the “Population Tubulin-Different-Phenotype (%)” value [6] was 47%, the “Total Cell Count” value [6] was 184 and the “Population Apoptotic (%)” value [7] was 61%. The “Population Fragmented Nuclei (%)” value [7] was 17%, the “Population Healthy Nuclei (%)” value [7] was 72% and the “Population Hoechst High Intensity Objects (%)” value [7] was 2%. The “Population Membrane Permeable-Phenotype (%)” value [7] was 1%, the “Population Mitochondria Different-Phenotype (%)” value [7] was 3% and the “Population Mitotic Cells (%)” value [7] was 38%. The “Population Normal (%)” value [7] was 97%, the “Population Pyknosed Nuclei (%)” value [7] was 9% and the “Population Tubulin-Different-Phenotype (%)” value [7] was 21%. For the same compound, the “Total Cell Count” value [7] was 138, the “Population Apoptotic (%)” value [8] was 33% and the “Population Fragmented Nuclei (%)” value [8] was 18%. For the same compound, the “Population Healthy Nuclei (%)” value [8] was 59%, the “Population Hoechst High Intensity Objects (%)” value [8] was 4% and the “Population Membrane Permeable-Phenotype (%)” value [8] was 3%. The “Population Mitochondria Different-Phenotype (%)” value [8] was 1%, the “Population Mitotic Cells (%)” value [8] was 66% and the “Population Normal (%)” value [8] was 95%. The “Population Pyknosed Nuclei (%)” value [8] was 21%, the “Population Tubulin-Different-Phenotype (%)” value [8] was 29% and the “Total Cell Count” value [8] was 101. For the same compound, the “Population Apoptotic (%)” value [9] was 50%, the “Population Fragmented Nuclei (%)” value [9] was 27% and the “Population Healthy Nuclei (%)” value [9] was 66%. The “Population Hoechst High Intensity Objects (%)” value [9] was 3%, the “Population Membrane Permeable-Phenotype (%)” value [9] was 0% and the “Population Mitochondria Different-Phenotype (%)” value [9] was 2%. The “Population Mitotic Cells (%)” value [9] was 50%, the “Population Normal (%)” value [9] was 96% and the “Population Pyknosed Nuclei (%)” value [9] was 5%. For the same compound, the “Population Tubulin-Different-Phenotype (%)” value [9] was 19%, the “Total Cell Count” value [9] was 175 and the “Population Apoptotic (%)” value [10] was 30%. The “Population Fragmented Nuclei (%)” value [10] was 47%, the “Population Healthy Nuclei (%)” value [10] was 46% and the “Population Hoechst High Intensity Objects (%)” value [10] was 2%. The “Population Membrane Permeable-Phenotype (%)” value [10] was 3%, the “Population Mitochondria Different-Phenotype (%)” value [10] was 7% and the “Population Mitotic Cells (%)” value [10] was 70%. For the same compound, the “Population Normal (%)” value [10] was 97%, the “Population Tubulin-Different-Phenotype (%)” value [10] was 42% and the “Total Cell Count” value [10] was 186. For the same compound, the “Population Apoptotic (%)” value [11] was 63%, the “Population Fragmented Nuclei (%)” value [11] was 17% and the “Population Healthy Nuclei (%)” value [11] was 74%. For the same compound, the “Population Hoechst High Intensity Objects (%)” value [11] was 4%, the “Population Membrane Permeable-Phenotype (%)” value [11] was 0% and the “Population Mitochondria Different-Phenotype (%)” value [11] was 0%. The “Population Mitotic Cells (%)” value [11] was 36%, the “Population Normal (%)” value [11] was 95% and the “Population Pyknosed Nuclei (%)” value [11] was 8%. For the same compound, the “Population Tubulin-Different-Phenotype (%)” value [11] was 14%, the “Total Cell Count” value [11] was 141 and the “Population Apoptotic (%)” value [12] was 33%. The “Population Fragmented Nuclei (%)” value [12] was 30%, the “Population Healthy Nuclei (%)” value [12] was 61% and the “Population Hoechst High Intensity Objects (%)” value [12] was 0%. For the same compound, the “Population Membrane Permeable-Phenotype (%)” value [12] was 6%, the “Population Mitochondria Different-Phenotype (%)” value [12] was 3% and the “Population Mitotic Cells (%)” value [12] was 66%. For the same compound, the “Population Normal (%)” value [12] was 99%, the “Population Tubulin-Different-Phenotype (%)” value [12] was 47% and the “Total Cell Count” value [12] was 104.
